Results pooled from the literature.
Compare with care: the assays were run in different laboratories.
Target: Serine/threonine-protein kinase 32C (STK32C, Homo sapiens, UniProt Q86UX6)

Structure (SMILES) | assay | conditions | measurement | result
COc1cc(Cl)c(C(=O)N[C@@H](CN[C@H]2CC[C@@H](N)CC2)Cc2ccc(C#N)cc2)cc1-c1ccc(CN[C@H](C)c2ccc(C)cc2)o1 | enzyme activity, inhibitor | 1 µM | remaining activity | 95%
Nc1ncnc2occ(-c3ccc(NC(=O)Nc4cc(C(F)(F)F)ccc4F)cc3)c12 | cell-free assay | 20 µM | remaining signal | 91%
CN1CC(Oc2cnc(C#N)cc2-c2ccn3nc(NC(=O)C4CC4)cc3c2)C1 | enzyme activity, inhibitor | 1 µM | inhibition | -5%
O=C(Nc1cnn(-c2csc(C(=O)NC3COC3)c2)c1)Nc1ccccc1Cl | enzyme activity, inhibitor | 5 µM | remaining activity | 113%
O=C(CSc1nc2nccnc2c(=O)n1CCc1ccccc1)Nc1nccs1 | enzyme activity, inhibitor | 10 µM | inhibition | -9%
CN(C)C(=O)Cn1cc(-c2nc(C3(c4ccc(-c5cnc(N)nc5)cc4)CC3)no2)cn1 | cell-free assay, competition with immobilised ligand | 1 µM | remaining binding | 100%
CS(=O)(=O)Nc1cccc(-c2csc(NC(=O)CSc3nc4nccnc4c(=O)n3CCc3ccccc3)n2)c1 | enzyme activity, inhibitor | 10 µM | inhibition | -5%
Cc1nc(C2CCN(C(=O)c3ccc(OC(F)(F)F)cc3N)CC2)c2ncc(N3CCN(C)CC3)cc2n1 | cell-free assay, competition with immobilised ligand | 1 µM | remaining binding | 100%
CCCCNc1ncc2c(-c3ccc(F)cc3)nn(C[C@H]3CC[C@H](N)CC3)c2n1 | target engagement in cells, inhibitor, chemoproteomics | 20 mM | inhibition | 55%
Cc1ccc(C(=O)Nc2ccc(CN3CCN(C)CC3)c(C(F)(F)F)c2)cc1C#Cc1cnc2cccnn12 | enzyme activity | 23.5 nM | remaining activity | 100%
COc1cccc2c(NCc3ccccc3)nc(-n3c(N)nc4ccccc43)nc12 | target engagement in cells, inhibitor, chemoproteomics | 20 mM | inhibition | 13.6%
CC(C)(O)[C@H]1CC[C@H](Nc2ccc3ncc(-c4cccc(C(F)(F)F)c4)n3n2)CC1 | enzyme activity, inhibitor | 1 µM | remaining activity | 83.2%
O=C(Nc1cnn(-c2csc(C(=O)NC3COC3)c2)c1)Nc1c(F)cccc1Cl | enzyme activity, inhibitor | 5 µM | remaining activity | 90.7%
